pEC50, pKi: −log10 of the molar value.

Series [1] can be described thus: Cytotoxicity against human MT4 cells. It counts as cell-based.
For series [2], the system named is Human immunodeficiency virus 1. Put plainly: Antiviral activity against HIV1 in MT4 cells by XTT assay. The format is functional, organism-based. Particulars: Human immunodeficiency virus 1, MT4. In general terms: Tetrazolium dyes change colour on reduction, which living cells bring about.
The next series addresses Protease (Human immunodeficiency virus 1, UniProt Q9YQ12). Description: Inhibition of HIV1 protease expressed in Escherichia coli.
Series [3] can be described thus: Permeability from apical to basolateral side of human Caco-2 cell membrane. The format is ADME, cell-based. (Caco-2 monolayers are a common model of the intestinal barrier.)
A short description of series [4]: Metabolic stability in human liver microsomes after 30 mins. The format is ADME, Microsome. Particulars: read-out: Stability. Put shortly: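 Test compound incubated with human liver microsomes for 30 min at 37 °C. Read-out is percent parent compound remaining.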

Protease, sequence (Q9YQ12 whole entry): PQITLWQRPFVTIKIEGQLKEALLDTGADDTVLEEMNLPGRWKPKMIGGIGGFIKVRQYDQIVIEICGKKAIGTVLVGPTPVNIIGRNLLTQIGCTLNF

As a reminder, the CC50 is the concentration that lowers cell viability or growth by half. As usually defined, the pEC50 is the negative decadic logarithm of the EC50, by convention in mol/L. Read a high pEC50 as a small EC50. Usually pKi stands for −log10 of the Ki, conventionally taken in molar units. Read a low pKi as a high Ki. `COC(=O)N[C@H](C(=O)NN(CCC[C@@](O)(Cc1ccccc1)C(=O)N[C@H]1c2ccccc2C[C@H]1O)Cc1ccc(N(C)C)cc1)C(C)(C)C`: the 50% cytotoxic concentration (CC50) in series [1] is over 10000 nM. This compound also gave a pEC50 in series [2] of 6.01. The compound further had a negative-log Ki (pKi) on Protease of 8.31.
In general, Papp A→B refers to the apparent permeability from the apical to the basolateral side of a cell layer. A low value points to poor permeation. `COC(=O)N[C@H](C(=O)NN(CCC[C@@](O)(Cc1ccccc1)C(=O)N[C@H]1c2ccccc2C[C@H]1O)Cc1ccc(Br)cc1)C(C)(C)C` gave a CC50 in series [1] of over 10000 nM. For the same compound, the apical-to-basolateral permeability (Papp A→B) in series [3] is over 20 ×10⁻⁶ cm/s. In addition, in series [2], the pEC50 is 6.07.
On to `COC(=O)N[C@H](C(=O)NN(CCC[C@@](O)(Cc1ccccc1)C(=O)N[C@H]1c2ccccc2C[C@H]1O)Cc1ccc(-c2nc(C(C)(C)C)cs2)cc1)C(C)(C)C`, for which the CC50 in series [1] is over 10000 nM. The compound also showed a negative logarithm of the EC50 (pEC50) in series [2] of 6.00. Further, the negative logarithm of the Ki (pKi) at Protease was 7.62.
In series [1], `COC(=O)N[C@H](C(=O)NN(CCC[C@@](O)(Cc1ccccc1)C(=O)N[C@H]1c2ccccc2C[C@H]1O)Cc1ccccc1)C(C)(C)C` gave a cytotoxic concentration (CC50) of over 10000 nM. Further, the apical-to-basolateral permeability (Papp A→B) in series [3] is under 20 ×10⁻⁶ cm/s. For the same compound, the pEC50 in series [2] is 5.92. Besides, the pKi at Protease is 8.24.
In series [1], `COC(=O)N[C@H](C(=O)NN(CCC[C@@](O)(Cc1ccccc1)C(=O)N[C@H]1c2ccccc2C[C@H]1O)Cc1ccc(-n2ccnc2)cc1)C(C)(C)C` showed a CC50 of over 10000 nM. In series [2], this compound gave a pEC50 of 6.77. On Protease, this compound showed a negative-log Ki (pKi) of 8.48.
With `COC(=O)N[C@H](C(=O)NN(CCC[C@@](O)(Cc1ccccc1)C(=O)N[C@H]1c2ccccc2C[C@H]1O)CC(C)C)C(C)(C)C`, the half-maximal cytotoxic concentration (CC50) in series [1] was over 10000 nM. The compound further showed a negative logarithm of the EC50 (pEC50) in series [2] of 5.74. In addition, on Protease, the pKi is 8.17.
In series [1], `COC(=O)N[C@H](C(=O)NN(Cc1ccc(Br)cc1)C(=O)CC[C@@](O)(Cc1ccccc1)C(=O)N[C@H]1c2ccccc2C[C@H]1O)C(C)(C)C` registered a half-maximal cytotoxic concentration (CC50) of over 10000 nM. For the same compound, the negative-log EC50 (pEC50) in series [2] was under 5.00.
Turning to `COC(=O)N[C@H](C(=O)NN(CCC[C@@](O)(Cc1ccccc1)C(=O)N[C@H]1c2ccccc2C[C@H]1O)Cc1ccc(CN2CCOCC2)cc1)C(C)(C)C`, in series [1], the cytotoxic concentration (CC50) is over 10000 nM. The pEC50 in series [2] was 6.06. Moreover, at Protease, the negative-log Ki (pKi) is 7.96.
For `COC(=O)N[C@H](C(=O)NN(CCC[C@@](O)(Cc1ccccc1)C(=O)N[C@H]1c2ccccc2C[C@H]1O)Cc1ccc(-c2ccccn2)cc1)C(C)(C)C`, in that order: over 10000 nM, 6.33 and 8.55.
In series [1], `COC(=O)N[C@H](C(=O)NN(CCC[C@@](O)(Cc1ccccc1)C(=O)N[C@H]1c2ccccc2C[C@H]1O)Cc1ccc(I)cc1)C(C)(C)C` showed a CC50 of over 10000 nM. Besides, in series [2], the pEC50 is 6.09. For the same compound, at Protease, the negative logarithm of the Ki (pKi) was 8.35.
In series [1], `COC(=O)N[C@H](C(=O)NN(Cc1ccc(-c2cccnc2)cc1)C[C@](O)(Cc1ccccc1)C(=O)N[C@H]1c2ccccc2C[C@H]1O)C(C)(C)C` showed a cytotoxic concentration (CC50) of over 10000 nM. For the same compound, in series [2], the negative logarithm of the EC50 (pEC50) is 6.74.
`COC(=O)N[C@H](C(=O)NN(CCC[C@@](O)(Cc1ccccc1)C(=O)N[C@H]1c2ccccc2C[C@H]1O)Cc1ccc(-c2cn3ccsc3n2)cc1)C(C)(C)C` returned a CC50 in series [1] of over 10000 nM. The negative logarithm of the EC50 (pEC50) in series [2] was 6.32. Further, the negative-log Ki (pKi) at Protease is 8.64.
As to `COC(=O)N[C@H](C(=O)NN(CCC[C@@](O)(Cc1ccccc1)C(=O)N[C@H]1c2ccccc2C[C@H]1O)Cc1ccc(-c2ccccc2)cc1)C(C)(C)C`, in series [1], half-maximal cytotoxicity (CC50) was put at 7500 nM. Also, the Papp A→B in series [3] was over 20 ×10⁻⁶ cm/s. In series [2], the pEC50 was 6.11. The pKi at Protease is 8.14.
The compound `CC(C)(C)NC(=O)[C@@H]1CN(Cc2cccnc2)CCN1C[C@@H](O)C[C@@H](Cc1ccccc1)C(=O)N[C@H]1c2ccccc2C[C@H]1O` gave a pEC50 in series [2] of 7.39.
Regarding `COC(=O)N[C@H](C(=O)NN(CCC[C@@](O)(Cc1ccccc1)C(=O)N[C@H]1c2ccccc2C[C@H]1O)Cc1ccc(N2CCOCC2)cc1)C(C)(C)C`, the CC50 in series [1] is over 10000 nM. Besides, in series [2], the pEC50 is 6.30. On Protease, this compound gave a pKi of 8.44.
In series [1], `COC(=O)N[C@H](C(=O)NN(CCC[C@@](O)(Cc1ccccc1)C(=O)N[C@H]1c2ccccc2C[C@H]1O)Cc1ccc(-c2ccncc2)cc1)C(C)(C)C` showed a CC50 of over 10000 nM. Moreover, in series [3], the apparent permeability from apical to basolateral (Papp A→B) is under 20 ×10⁻⁶ cm/s. In addition, in series [2], the negative logarithm of the EC50 (pEC50) was 6.77. The compound further gave a negative logarithm of the Ki (pKi) at Protease of 8.55. Also, the remaining at 0.5 h in series [4] is 94%.
With `COC(=O)N[C@H](C(=O)N[C@@H](Cc1ccccc1)[C@@H](O)CN(Cc1ccc(-c2ccccn2)cc1)NC(=O)[C@@H](NC(=O)OC)C(C)(C)C)C(C)(C)C` [ATAZANAVIR], in series [2], the negative logarithm of the EC50 (pEC50) is 8.41. The same compound gave a negative-log Ki (pKi) on Protease of 8.57.
On to `COC(=O)N[C@H](C(=O)NN(CCC[C@@](O)(Cc1ccccc1)C(=O)N[C@H]1c2ccccc2C[C@H]1O)Cc1ccc(OCc2cnc(Cl)s2)cc1)C(C)(C)C`, for which the CC50 in series [1] was over 10000 nM. The negative-log EC50 (pEC50) in series [2] is 6.22.
In series [1], `COC(=O)N[C@H](C(=O)NN(CCC[C@@](O)(Cc1ccccc1)C(=O)N[C@H]1c2ccccc2C[C@H]1O)Cc1ccc(-c2nccs2)cc1)C(C)(C)C` displayed a 50% cytotoxic concentration (CC50) of over 10000 nM. This compound returned an apical-to-basolateral permeability (Papp A→B) in series [3] of over 20 ×10⁻⁶ cm/s. The compound also had a pEC50 in series [2] of 6.68. Besides, at Protease, the negative-log Ki (pKi) was 8.64.
For the compound `COC(=O)N[C@H](C(=O)NN(CCC[C@](Cc1ccccc1)(O[Si](C)(C)C(C)(C)C)C(=O)N[C@H]1c2ccccc2C[C@H]1O[Si](C)(C)C(C)(C)C)Cc1ccc(Br)cc1)C(C)(C)C`, the CC50 in series [1] is over 10000 nM. The compound also had a pEC50 in series [2] of under 5.00. For the same compound, the pKi at Protease was 6.01.
As for `COC(=O)N[C@H](C(=O)NN(CCC[C@@](O)(Cc1ccccc1)C(=O)N[C@H]1c2ccccc2C[C@H]1O)Cc1ccc(-c2cccnc2)cc1)C(C)(C)C`, the CC50 in series [1] was over 10000 nM. Besides, in series [3], the Papp A→B is under 20 ×10⁻⁶ cm/s. Moreover, the pEC50 in series [2] is 6.72. Further, the negative-log Ki (pKi) at Protease was 8.44. For the same compound, the remaining at 0.5 h in series [4] was determined as 94%.
`COC(=O)N[C@H](C(=O)NN(CCC[C@@](O)(Cc1ccccc1)C(=O)N[C@H]1c2ccccc2C[C@H]1O)Cc1ccc(-c2noc(C)n2)cc1)C(C)(C)C`: the CC50 in series [1] was over 10000 nM. Besides, the negative logarithm of the EC50 (pEC50) in series [2] is 6.72. Also, on Protease, the negative logarithm of the Ki (pKi) is 8.44.
For `COC(=O)N[C@H](C(=O)NN(CCC[C@@](O)(Cc1ccccc1)C(=O)N[C@H]1c2ccccc2C[C@H]1O)Cc1ccc(C#N)cc1)C(C)(C)C` the same measures were over 10000 nM, 5.92 and 8.54.
For the compound `COC(=O)N[C@H](C(=O)NN(CCC[C@@](O)(Cc1ccccc1)C(=O)N[C@H]1c2ccccc2C[C@H]1O)Cc1ccc(Cl)cc1)C(C)(C)C`, the CC50 in series [1] is over 10000 nM. Moreover, in series [2], the pEC50 was 6.04. On Protease, this compound had a negative-log Ki (pKi) of 8.47.
Take `COC(=O)N[C@H](C(=O)NN(Cc1ccc(Br)cc1)C[C@](O)(Cc1ccccc1)C(=O)N[C@H]1c2ccccc2C[C@H]1O)C(C)(C)C`: in series [2], the pEC50 was 5.96.
In series [1], `COC(=O)N[C@H](C(=O)NN(CCC[C@](O)(Cc1ccccc1)C(=O)N[C@H]1c2ccccc2C[C@H]1O)Cc1ccc(Br)cc1)C(C)(C)C` yielded a cytotoxic concentration (CC50) of over 10000 nM. In series [3], this compound showed an apical-to-basolateral permeability (Papp A→B) of over 20 ×10⁻⁶ cm/s. The same compound showed a negative-log EC50 (pEC50) in series [2] of under 5.00. This compound showed a pKi at Protease of 6.38.
`COC(=O)N[C@H](C(=O)NN(CCC[C@@](O)(Cc1ccccc1)C(=O)N[C@H]1c2ccccc2C[C@H]1O)Cc1ccc(-c2csc(C)n2)cc1)C(C)(C)C` registered a CC50 in series [1] of over 10000 nM. The compound further had a pEC50 in series [2] of 6.29. At Protease, this compound had a pKi of 8.46.
For `COC(=O)N[C@H](C(=O)NN(CCC[C@@](O)(Cc1ccccc1)C(=O)N[C@H]1c2ccccc2C[C@H]1O)Cc1ccc(-c2ccsc2)cc1)C(C)(C)C` the same measures were over 10000 nM, 6.25 and 8.00.
`COC(=O)N[C@H](C(=O)NN(CCC[C@@](O)(Cc1ccccc1)C(=O)N[C@H]1c2ccccc2C[C@H]1O)Cc1ccc(F)cc1)C(C)(C)C` had a CC50 in series [1] of over 10000 nM. Also, the pEC50 in series [2] was 6.01. Besides, at Protease, the pKi was 8.17.
For `COC(=O)N[C@H](C(=O)NN(CCC[C@@](O)(Cc1ccccc1)C(=O)N[C@H]1c2ccccc2C[C@H]1O)Cc1ccc(-c2cncnc2)cc1)C(C)(C)C` the same measures were over 10000 nM, 6.66 and 8.62.
For `COC(=O)N[C@H](C(=O)NN(CCC[C@](Cc1ccccc1)(O[Si](C)(C)C(C)(C)C)C(=O)N[C@H]1c2ccccc2C[C@H]1O)Cc1ccc(Br)cc1)C(C)(C)C`, in that order: 5800 nM, under 5.00 and 6.72.

Values taken from ChEMBL document CHEMBL1143221, “Two-carbon-elongated HIV-1 protease inhibitors with a tertiary-alcohol-containing transition-state mimic” (J Med Chem, 2008).
